Assay results reported in ChEMBL document CHEMBL5143675, “Attenuating the Streptococcus pneumoniae Competence Regulon Using Urea-Bridged Cyclic Dominant-Negative Competence-Stimulating Peptide Analogs” (J Med Chem, 2022).
Activity calls are given as the source filed them. The rule behind the calls is not given here. *1 amine or outer side, *2 acyl side, *3 side chain or, on linkers, in order; H or OH if unused. Where a SMILES comes first, the peptide text is derived from it. Bridges are numbered along the chain shown (N, C = ends). [ ]: non-standard residue; d: D form. Dab = NCC[C@H](N)C(=O)O; CO = O=C([*:1])[*:2]

Tests used:
Erythrocyte [1] = assay: Hemolytic activity against sheep RBC assessed as hemolysis using compound treated Streptococcus pneumoniae TIGR4 cultured PLY supernatant at 46 to 368 nM incubated for 30 mins; format: toxicity, cell-based, Ovis aries; conditions: 0.5 h, 0.368 µM, dose 46-368 nM
How it was run: (§1)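 Supernatants: centrifuged, 0.22 μm filtered, concentrated 50x, serially two-fold diluted, 10 mM DTT for 15 min at room temperature. Then mixed with 2% sheep RBC for 30 min at 37 °C; A541 of cleared supernatant read. HU = highest dilution giving 50% lysis. Triplicate.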

[2] = Toxicity in Streptococcus pneumoniae D39 infected CD-1 mouse model assessed as mortality at 4 mg/kg,iv measured after 120 hrs post infection; format: organism-based; conditions: in vivo
How it was run: (§2)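 Seven-week-old CD-1 mice, male and female, n=15 per cohort, isoflurane-anaesthetized, infected intranasally with D39 (4.5×10^6 CFU) or TIGR4 (1.07×10^6 CFU). Treated retro-orbitally i.v. with 4 mg/kg or PBS vehicle at 2 and 24 hpi; mortality monitored for 120 hpi.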

[3] = Toxicity in CD-1 mouse assessed as appearance of lesions in kidney at 4 mg/kg, ip administered daily for 6 days by H and E staining based assay; format: organism-based; conditions: in vivo, 144 h, time 6 day
Streptococcus pneumoniae [4] = assay: Antibacterial activity against erythromycin-resistant Streptococcus pneumoniae D39 infected in CD-1 mouse assessed as reduction in bacterial burden in mouse spleen at 4 mg/kg,iv measured after 48 hrs post infection; format: functional, organism-based
How it was run: (§3)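 Seven-week-old CD-1 mice, male and female, n=10 per cohort, inoculated intranasally with a 1:1 mix of D39-rplL-ErmR and TIGR4-rplL-KanR (2.5×10^6 CFU each). Treated retro-orbitally i.v. with 4 mg/kg or PBS vehicle at 2 and 24 hpi; euthanized at 48 hpi. Lung and spleen homogenates were plated on THY with erythromycin (250 ng/mL) for D39 or […] for TIGR4.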

Erythrocyte [5] = assay: Hemolytic activity against sheep RBC assessed as hemolysis using compound treated Streptococcus pneumoniae D39 cultured PLY supernatant at 46 to 368 nM incubated for 30 mins; format: toxicity, cell-based, Ovis aries; conditions: 0.5 h, 0.368 µM, dose 46-368 nM; how it was run: as §1
Streptococcus pneumoniae [6] = assay: Antagonist activity against CSP1-mediated pneumolysin release in Streptococcus pneumoniae D39 assessed as inhibition of autolytic release of pneumolysin at 46 to 368 nM in presence of CSP1 by Western blot analysis; conditions: filed as antagonist, dose 46-368 nM
[7] = Toxicity in CD-1 mouse assessed as appearance of lesions in heart at 4 mg/kg, ip administered daily for 6 days by H and E staining based assay; format: organism-based; conditions: in vivo, 144 h, time 6 day
[8] = Toxicity in CD-1 mouse assessed as appearance of lesions in liver at 4 mg/kg, ip administered daily for 6 days by H and E staining based assay; format: organism-based; conditions: in vivo, 144 h, time 6 day
[9] = Toxicity in CD-1 mouse assessed as appearance of lesions in lung at 4 mg/kg, ip administered daily for 6 days by H and E staining based assay; format: organism-based; conditions: in vivo, 144 h, time 6 day
[10] = Toxicity in CD-1 mouse assessed as increase in body weight at 4 mg/kg, ip administered daily for 6 days; format: organism-based; conditions: in vivo, 144 h, time 6 day
Streptococcus pneumoniae [11] = assay: Antibacterial activity against erythromycin-resistant Streptococcus pneumoniae D39 infected in CD-1 mouse assessed as reduction in bacterial burden in mouse lung at 4 mg/kg,iv measured after 48 hrs post infection; format: functional, organism-based; how it was run: as §3
[12] = Toxicity in Streptococcus pneumoniae TIGR4 infected CD-1 mouse model assessed as mortality at 4 mg/kg,iv measured after 72 hrs post; format: organism-based; conditions: in vivo; how it was run: as §2
[13] = Toxicity in CD-1 mouse assessed as appearance of lesions in spleen at 4 mg/kg, ip administered daily for 6 days by H and E staining based assay; format: organism-based; conditions: in vivo, 144 h, time 6 day

**Q.** With `CC[C@H](C)[C@H](NC(=O)[C@H](Cc1ccccc1)NC(=O)[C@@H]1CCNC(=O)NCC[C@H](NC(=O)[C@H](CO)NC(=O)[C@H](CC(C)C)NC(=O)[C@H](CCCNC(=N)N)NC(=O)[C@H](CCSC)NC(=O)[C@H](C)N)C(=O)N[C@@H](Cc2ccccc2)C(=O)N[C@@H](Cc2ccccc2)C(=O)N[C@@H](CCCNC(=N)N)C(=O)N1)C(=O)N[C@@H](CC(C)C)C(=O)N[C@@H](CCC(N)=O)C(=O)N[C@@H](CCCNC(=N)N)C(=O)N[C@@H](CCCCN)C(=O)N[C@@H](CCCCN)C(=O)O` (H-AMRLS[Dab]FFR[Dab]FILQRKK-OH; linker 6-10 via CO) as the compound, how does the Activity (Erythrocyte [1]) read?
**A.** Its Activity is “Toxic”.

**Q.** And the Activity [2]?
**A.** Its Activity is “Non-Toxic”.

**Q.** What about the Activity [3] of the same compound?
**A.** Its Activity is “Non-Toxic”.

**Q.** And the Activity (Streptococcus pneumoniae [4])?
**A.** Its Activity is “Active”.

**Q.** And the Activity (Erythrocyte [5])?
**A.** The Activity was “Non-Toxic”.

**Q.** And the Activity (Streptococcus pneumoniae [6])?
**A.** Its Activity is “Active”.

**Q.** What about the Activity [7] of the same compound?
**A.** Its Activity is “Non-Toxic”.

**Q.** And the Activity [8]?
**A.** The Activity was “Non-Toxic”.

**Q.** And the Activity [9]?
**A.** The Activity was “Non-Toxic”.

**Q.** And the Activity [10]?
**A.** Its Activity is “Non-Toxic”.

**Q.** What about the Activity (Streptococcus pneumoniae [11]) of the same compound?
**A.** Its Activity is “Active”.

**Q.** And the mortality at 72 h [12]?
**A.** Its mortality at 72 h is 50%.

**Q.** What about the Activity [13] of the same compound?
**A.** The Activity was “Non-Toxic”.
